Laboratory results as given in ChEMBL document CHEMBL1123282, “Antiinflammatory activity of substituted 6-hydroxypyrimido[2,1-f]purine-2,4,8(1H,3H,9H)-triones. Atypical nonsteroidal antiinflammatory agents” (J Med Chem, 1986).
Where “and” joins values, the source holds several entries; their conditions need not be identical. Equal entries are not always repeated.

Key:
Rattus norvegicus [1] = assay: compound was tested in vivo for antiinflammatory activity against rats by RPAR(reverse passive Arthus reaction) synovitis method
Rattus norvegicus [2] = assay: Compound was tested in vivo for antiinflammatory activity against chronic adjuvant arthritic rat by prophylactic inhibition 2 degree paw after peroral administration of 1 mg/kg of dose; conditions: po, read-out: Inhibition
Rattus norvegicus [3] = assay: Compound was tested in vivo for antiinflammatory activity against chronic adjuvant arthritic rat by therapeutic inhibition 2 degree paw after peroral administration of 0.3 mg/kg of dose; conditions: po, read-out: Inhibition
Rattus norvegicus [4] = assay: Compound was tested in vivo for antiinflammatory activity against chronic adjuvant arthritic rat by therapeutic inhibition 2 degree paw after peroral administration of 1 mg/kg of dose; type: functional; conditions: route oral
Rattus norvegicus [5] = assay: Compound was tested in vivo for antiinflammatory activity against chronic adjuvant arthritic rat by therapeutic inhibition 2 degree paw after peroral administration of 3 mg/kg of dose; conditions: po, read-out: Inhibition
Rattus norvegicus [6] = assay: Compound was tested in vivo for antiinflammatory activity against chronic adjuvant arthritic rat by therapeutic inhibition 2 degree paw after peroral administration of 5 mg/kg of dose; conditions: po, read-out: Inhibition
Rattus norvegicus [7] = species: Rattus norvegicus; assay: animal or person; conditions: po, read-out: Inhibition
Rattus norvegicus [8] = species: Rattus norvegicus; assay: Delayed Type hypersensitivity (DTH) is measured by increase in ear thickness 24 hours after antigen injection into pinna; type: functional
Rattus norvegicus [9] = species: Rattus norvegicus; assay: compound was tested for antiinflammatory activity by immune response to collagen II antigen in rats, antibody titer was determined by passive hemagglutinination; type: functional, organism-based
In short: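 Rats immunized with bovine type II collagen in incomplete Freund's adjuvant, with drug given alongside. Antibody titer to collagen II measured by passive hemagglutination; p ≤ 0.05 by Student's t-test.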

Rattus norvegicus [10] = species: Rattus norvegicus; assay: compound was tested for antiinflammatory activity against collagen II arthritis in rats,; type: functional
In short: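 Arthritis induced in rats by injection of bovine articular cartilage type II collagen (dissolved in 0.01 M AcOH, dialysed against saline) mixed 1:1 with incomplete Freund's adjuvant. Paw inflammation checked weekly for 7 weeks. Inhibition = [Δpaw vol(collagen) − Δpaw vol(collagen + drug)]/[Δpaw vol(collagen) − Δpaw vol(ICFA control)] × 100. Bone damage scored by lateral-projection radiography; p ≤ 0.05 by Student's t-test.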

Rattus norvegicus [11] = assay: Compound was tested in vivo for antiinflammatory activity against rats by RPAR(reverse passive Arthus reaction) synovitis method ata dose of 50 mg/kg, po; type: functional
In short: (§1)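 Lewis rats, oral drug or placebo 1 h before iv BSA (2.28 mg in saline), then intraarticular rabbit anti-BSA (0.54 mg) into one knee and saline into the other, under light anesthesia. Second oral dose at 3 h; the total of both doses is the calculated dose. About 17 h after induction, subpatellar tissue with synovium is excised and weighed. Response is antibody-minus-saline knee weight, tested by analysis of variance.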

Rattus norvegicus [12] = assay: Compound was tested for intestinal ulcerogenic effect in rats at a dose of 10 mg/kg; type: functional
In short: (§2)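 Normal fed rats were gavaged once daily for three consecutive days at 10–300 mg/kg and killed 24 h after the last dose. Intestines were examined for ulcers, recording incidence per group of 8 and a lesion score (±SE).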

Rattus norvegicus [13] = species: Rattus norvegicus; assay: Compound was tested for intestinal Ulcerogenic effect in rats, activity expressed as lesion score; type: functional; in short: as §2
Rattus norvegicus [14] = species: Rattus norvegicus; assay: Compound was tested for gastric Ulcerogenic effect in rats, activity expressed as lesion length
Rattus norvegicus [15] = species: Rattus norvegicus; assay: Compound was tested for intestinal Ulcerogenic effect in rats, activity expressed as ulcer incidence; type: functional; in short: as §2
Rattus norvegicus [16] = assay: Compound was tested in vivo for antiinflammatory activity against chronic adjuvant arthritic rat by prophylactic inhibition 1 degree paw after peroral administration of 10 mg/kg of dose; type: functional; conditions: route oral
In short: (§3)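 Prophylactic adjuvant arthritis: heat-killed Mycobacterium tuberculosis powder in paraffin oil (6 mg/mL), 0.1 mL injected into the left hind paw. Drug given orally 1 h before adjuvant, then for 21 consecutive days; controls received methyl cellulose. Left (1°) and right (2°) hind paw volumes were measured by plethysmograph.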

Rattus norvegicus [17] = assay: In vivo antiinflammatory activity against rats by RPAR(reverse passive Arthus reaction) synovitis method; type: functional; parameters: concentration or dose not given beside the values; in short: as §1
[18] = molecular target: Cyclooxygenase (Rattus norvegicus) (UniProt P35355+Q63921); assay: In vitro inhibitory activity against Prostaglandin G/H synthase in rat neutrophils at a dose of 50 uM
[19] = molecular target: T1, Polyunsaturated fatty acid 5-lipoxygenase (Rattus norvegicus) (UniProt P12527); assay: In vitro inhibitory activity against Lipoxygenase in rat neutrophils at a dose of 50 uM
T1 sequence (whole entry): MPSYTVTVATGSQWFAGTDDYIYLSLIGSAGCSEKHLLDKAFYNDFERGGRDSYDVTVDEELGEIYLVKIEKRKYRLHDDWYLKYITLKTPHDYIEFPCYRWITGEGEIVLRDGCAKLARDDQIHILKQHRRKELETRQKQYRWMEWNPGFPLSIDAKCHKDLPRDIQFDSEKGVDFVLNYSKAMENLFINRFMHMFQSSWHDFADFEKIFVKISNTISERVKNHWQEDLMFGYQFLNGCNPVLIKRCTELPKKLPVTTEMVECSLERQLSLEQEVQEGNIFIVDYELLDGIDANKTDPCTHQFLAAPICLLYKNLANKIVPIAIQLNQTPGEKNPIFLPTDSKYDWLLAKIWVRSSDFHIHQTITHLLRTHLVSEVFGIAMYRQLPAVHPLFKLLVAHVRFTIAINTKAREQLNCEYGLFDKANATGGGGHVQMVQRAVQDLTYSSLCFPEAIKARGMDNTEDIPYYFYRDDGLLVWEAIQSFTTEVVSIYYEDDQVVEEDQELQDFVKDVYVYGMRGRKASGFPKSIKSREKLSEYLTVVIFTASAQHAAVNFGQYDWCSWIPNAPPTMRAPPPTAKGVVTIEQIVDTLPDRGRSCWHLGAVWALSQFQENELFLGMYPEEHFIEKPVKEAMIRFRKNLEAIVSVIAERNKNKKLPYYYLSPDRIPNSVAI
In short: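 Neutrophils come from the 4 h pleural exudate of male Wistar-Lewis rats given iv BSA plus intrapleural rabbit anti-BSA IgG. Cells are washed, red cells lysed with NH4Cl, and resuspended at about 5×10^6 cells/0.1 mL in Tris pH 7.4 with NaCl and 1 mM CaCl2. Cells are preincubated with compound 4 min at room temperature.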

Rattus norvegicus [20] = assay: Compound was tested in vivo for antiinflammatory activity against chronic adjuvant arthritic rat by prophylactic inhibition 2 degree paw after peroral administration of 10 mg/kg of dose; type: functional; conditions: route oral; in short: as §3
Rattus norvegicus [21] = assay: Compound was tested in vivo for antiinflammatory activity against chronic adjuvant arthritic rat by prophylactic inhibition 2 degree paw after peroral administration of 36 mg/kg of dose; type: functional; conditions: route oral
Rattus norvegicus [22] = assay: Compound was tested in vivo for antiinflammatory activity against chronic adjuvant arthritic rat by prophylactic inhibition 1 degree paw after peroral administration of 36 mg/kg of dose; type: functional; conditions: route oral

With `COc1ccc2cc([C@H](C)C(=O)O)ccc2c1` [NAPROXEN] the ED50 (Rattus norvegicus [1]) was 24.4 mg/kg, the inhibition in vivo at 1 mg/kg (Rattus norvegicus [2]) was 14% and the inhibition in vivo at 0.3 mg/kg (Rattus norvegicus [3]) was 27%. For the same compound, the inhibition in vivo at 1 mg/kg (Rattus norvegicus [4]) was 50%, the inhibition in vivo at 3 mg/kg (Rattus norvegicus [5]) was 70% and the inhibition in vivo at 5 mg/kg (Rattus norvegicus [6]) was 44%. For the same compound, the inhibition in vivo at 25 mg/kg (Rattus norvegicus [7]) was 58%.
With AURANOFIN the DTH (Rattus norvegicus [8]) was 0.0445 mM, the Antibody titer (Rattus norvegicus [9]) was 12.9 log-2 and the Positive (Rattus norvegicus [10]) was 43.7% and 43.8%.
In the case of `Cc1c(O)n(Cc2ccccc2F)c2nc3c(c(=O)n(C)c(=O)n3C)n2c1=O`, the inhibition in vivo at 50 mg/kg (Rattus norvegicus [11]) is reported as 0%.
Work on `COc1ccc2c(c1)c(CC(=O)O)c(C)n2C(=O)c1ccc(Cl)cc1` [INDOMETHACIN] yielded a Ulcer incidence (Rattus norvegicus [12]) of 8 number/group, a Lesion length (Rattus norvegicus [13]) of 4.2 mm rat-1 and a Length (Rattus norvegicus [14]) of 5 mm rat-1. For the same compound, the Ulcer incidence (Rattus norvegicus [15]) was 8 number/group.
`C=CCc1c(O)n(Cc2ccccc2)c2nc3c(c(=O)n(C)c(=O)n3C)n2c1=O` was tested, and the inhibition in vivo at 10 mg/kg (Rattus norvegicus [16]) was 16%, the Inhibition (Rattus norvegicus [17]) was 29% and the inhibition [18] was 16%. For the same compound, the inhibition [19] was 16% and 20% and the inhibition in vivo at 10 mg/kg (Rattus norvegicus [20]) was 16%.
For `Cn1c(=O)c2c(nc3n(Cc4ccccc4)c(O)c(CC=C4CCCCC4)c(=O)n23)n(C)c1=O`, the Inhibition (Rattus norvegicus [17]) was 7%, the inhibition in vivo at 36 mg/kg (Rattus norvegicus [21]) was 39% and the inhibition [18] was 0%. For the same compound, the inhibition in vivo at 36 mg/kg (Rattus norvegicus [22]) was 6% and the inhibition [19] was 10% and 9%.
In the case of `CCCc1c(O)n(C(C)c2ccccc2)c2nc3c(c(=O)n(C)c(=O)n3C)n2c1=O` (stereo unspecified), the inhibition in vivo at 50 mg/kg (Rattus norvegicus [11]) is reported as 0%.
